# Screens: PubChem BioAssay, The Scripps Research Institute Molecular Screening Center
# OX1R antag-1: blocks the human orexin 1 receptor | O43613 | CHO/OX1R cells, Fluo-8 calcium fluorescence, orexin A | inhibition, % at 5 µM | 0.43% of 330,000 active | AID 434989;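 active means inhibition above its plate's threshold, mean inhibition of all tested compounds on the plate plus 3 SD, cut at about 37% in these data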;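 further: 0% = orexin A challenge wells and 100% = SB-334867-A antagonist wells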
# Target sequence (O43613 whole entry, looked up): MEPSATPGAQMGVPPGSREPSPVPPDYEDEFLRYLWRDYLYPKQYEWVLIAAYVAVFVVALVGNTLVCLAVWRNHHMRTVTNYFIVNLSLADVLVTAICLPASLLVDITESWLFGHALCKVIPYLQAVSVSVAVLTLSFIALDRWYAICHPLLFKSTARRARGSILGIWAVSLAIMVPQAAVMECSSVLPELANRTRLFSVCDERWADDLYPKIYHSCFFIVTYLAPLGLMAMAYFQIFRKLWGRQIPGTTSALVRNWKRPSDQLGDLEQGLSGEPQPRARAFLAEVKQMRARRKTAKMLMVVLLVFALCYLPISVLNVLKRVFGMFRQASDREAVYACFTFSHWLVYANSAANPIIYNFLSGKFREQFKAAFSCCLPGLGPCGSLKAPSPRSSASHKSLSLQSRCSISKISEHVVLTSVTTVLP
# TAAR1 antag: human TAAR1 antagonism | inhibition, % at 3 µM | Q96RJ0 | CHO RD-HGA16 TAAR1, Fluo-8 calcium fluorescence, antagonist | 1.5% of 360,000 active | AID 624466;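 active means inhibition above a per-plate cutoff, the mean inhibition of test compounds on that plate plus 3 SD, cut at about 49% in these data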;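 further: 0% = DMSO plus EC80 beta-PEA response and 100% = DMSO alone without agonist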
#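 Test system: RD-HGA16 CHO cells with stable hTAAR1 and Gα16 / Probe or stimulus: EC80 β-phenethylamine stimulus / Times: seeding 17-24 h prior, 75-min 37 °C, 30-min RT dye loading / Detection: Fluo-8 calcium-sensitive fluorescence / Read-out basis: % inhibition scaled between DMSO and EC80 PEA controls / Repeats: singlicate, one well per test compound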
# CHO parental Ca: counter-screen for OX1R antagonists: effect in parental CHO cells. parental CHO-K1, ATP-induced calcium, Fluo-8 fluorescence. inhibition, % at 5.6 µM. 0.63% of 330,000 active;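 active means inhibition above that plate's mean sample inhibition plus 3 SD, cut at about 26% in these data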;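 further: 0% = ATP-challenged DMSO wells and 100% = DMSO wells without ATP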
#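 Assay system: parental CHO cells; Read-out basis: percent inhibition of ATP-evoked calcium rise, normalized to controls; Benchmarks: ATP and no-ATP DMSO wells; Compound dosing: single nominal dose of 5.6 µM per compound; Signal: Fluo-8 calcium dye fluorescence; Also added: ATP as calcium-mobilizing challenge; Repeats: singlicate.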
# TAAR1 agonist: human TAAR1 agonism; CHO RD-HGA16 TAAR1, Fluo-8 calcium fluorescence; vehicle wells 0%, saturating PEA agonist 100%; activation, % at 3 µM; 0.99% of 360,000 active;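 active means activation above the mean activation of all test compounds in the run plus 3 SD, cut at about 38% in these data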
#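 Benchmarks: low control DMSO, high control PEA (EC100); System: CHO RD-HGA16 cells carrying human TAAR1 plus Gα16; Detection: Fluo-8 fluorescence, 5 s baseline then 140 s kinetic read; Schedule: 17-24 h plating, Fluo-8 75 min 37 °C, 30 min RT; Read-out basis: % activation from peak over basal fluorescence ratio, DMSO-to-PEA scaled.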
# OX1R antag-2: OX1R (human) antagonism; 1.8% of 330,000 active; OX1R-expressing cells, FRET antagonist read-out; inhibition, % at 6.6 µM; AID 485270; in the data active means inhibition mostly above about 38%, no sharp cut-off; inactive means mostly below about 40%;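 further: 0% = agonist challenge alone and 100% = reference antagonist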
# * = called active by the depositor; x = not tested or not shown. An excerpt weighted towards active compounds, which were near 3.9% of everything screened.
SMILES,OX1R antag-1,TAAR1 antag,CHO parental Ca,TAAR1 agonist,OX1R antag-2
CCC(CC)c1nnc(NC(=O)c2cc(-c3ccccc3)nc3ccccc23)s1,-26.7,-8.6,-22.8,-0.1,24.7
CN(C)c1ccc2nc3ccc(=[N+](C)C)cc-3sc2c1,8.7,-0.9,-10.4,1.9,58.9*
O=C(Nc1ccccc1)c1ccccc1OCC(O)CN1C(=O)c2ccccc2S1(=O)=O (stereo not given),18.5,64.7*,-5.4,25.1,24.6
O=S(=O)(c1ccc(N2CCC(c3ccc(Cl)cc3)=N2)cc1)N(CCO)CCO,45.8*,11.4,62.2*,6.8,6.7
OC(c1ccc(Cl)cc1)c1nccc2ccccc12 (stereo not given),-23.9,-11.0,-11.1,-1.8,0.7
CCN(C(=O)COC(=O)c1cccc(S(=O)(=O)NCc2ccccc2)c1)c1ccccc1,x,-0.6,x,4.6,x
Nc1cc2c3c(cccc3c1)C(=O)N(CCN1CCCC1)C2=O,4.0,4.5,0.2,-1.0,42.8*
COc1cc(NC(=O)c2ccco2)c(C(=O)OCC(=O)c2c[nH]c3ccccc23)cc1OC,-0.2,62.5*,4.8,16.8,40.7
COC(=O)C1=C(C)N(Cc2cccc(C(F)(F)F)c2)C(=NCc2ccc(C(F)(F)F)cc2)NC1c1ccccc1 (stereo not given),x,19.0,x,9.8,x
CCCCOCC1CN(CCCC)S(=O)(=O)c2c(NCc3cc(OC)c(OC)c(OC)c3)cccc2O1 (stereo not given),x,41.4,x,-0.8,x
CC(C)CCNC(=O)c1onc(CSc2ccccn2)c1C(=O)NCCC(C)C,-25.1,4.7,-30.9,0.1,3.0
O=c1c(O)c(-c2ccccc2)oc2ccccc12,x,-4.5,x,14.6,x
O=S(=O)(c1ccc(Cl)cc1)N1CCN(c2ncnc3sccc23)CC1,35.5,24.7,46.3*,8.5,19.3
O=C(CNC(=O)c1cccc(F)c1)N/N=C/c1ccc([N+](=O)[O-])s1,-8.5,-30.6,-4.9,3.1,49.5*
CC(C)n1ncc2c(C(=O)NCCOc3ccccc3F)cc(C3CC3)nc21,-24.4,49.9*,-28.3,1.6,11.3
O=C(NN1CCOCC1)c1cnn2c(C(F)F)cc(-c3ccccc3)nc12,-14.7,0.5,-18.1,-1.4,39.6*
CCN(C(=O)CSc1nnc(SC(C)C)s1)C1CCS(=O)(=O)C1 (stereo not given),-13.1,2.4,-16.6,3.0,3.1
CC(C)OCCCNC1=C(Cl)C(=O)c2ccccc2C1=O,-17.5,-2.2,-6.7,-3.2,68.6*
CCn1c(SCC(=O)Nc2nc3c(s2)CCCC3)nnc1-c1ccccc1,-11.7,18.7,-26.2,4.5,48.8*
O=C(Cc1cn(Cc2ccccc2)c2ccccc12)Nc1ccc(Nc2cccnc2)c(Br)c1,x,-2.0,x,2.7,x
CC(C)(C)NCCC(O)c1cc(C(F)(F)F)nc2c(C(F)(F)F)cccc12 (stereo not given),x,15.5,x,37.7*,x
CCN(CC(O)Cn1c2ccccc2c2ccccc21)S(=O)(=O)c1ccc(C)cc1 (stereo not given),1.0,22.7,-20.4,8.9,11.4
O=C(Nc1cccnc1)c1cc(-c2cc(Cl)ccc2O)n[nH]1,-16.1,-14.3,-18.4,27.4,67.0*
CCCCN(C(=O)c1ccc2c(c1)S(=O)(=O)N=C1CCCCCN12)c1c(N)n(CCCC)c(=O)[nH]c1=O,-6.6,-13.5,-6.0,0.9,23.3
Cn1nnnc1SCc1ccc([N+](=O)[O-])cc1,-12.9,-23.5,-6.5,6.0,26.4
SMILES,OX1R antag-1,TAAR1 antag,CHO parental Ca,TAAR1 agonist,OX1R antag-2
CC1CCN(C(=O)c2ccc([N+](=O)[O-])o2)CC1,-9.9,5.8,-5.2,-4.3,43.8*
OCC[C@@H]1C[C@H](O)[C@@H](O)[C@@]2(OCCc3cc(Cl)ccc32)O1,x,-17.9,x,0.2,x
COc1ccccc1C(=O)NNC(=O)c1ccc(NC(=O)CC(C)C)cc1,-17.5,-15.9,1.7,4.9,15.3
C=CCn1c2ccccc2c2nnc(SCCN3CCCCC3)nc21,-19.6,-17.0,-15.4,3.7,12.6
O=C(Oc1ccc[nH]c1=O)c1cc([N+](=O)[O-])cc([N+](=O)[O-])c1,0.0,-22.4,7.5,0.4,68.5*
CCOCCCNC(=O)/C=C1\Sc2ccccc2N(Cc2ccccc2F)C1=O,-10.3,13.3,-12.2,6.9,44.0*
O=C(Nc1ccccc1)c1nc[nH]c1C(=O)NCCNC(=O)c1[nH]cnc1C(=O)Nc1ccccc1,39.4,56.2*,-2.5,26.7,65.3*
Cc1c(C(=O)N2CCc3ccccc3C2)oc2ccc(S(=O)(=O)N3CCCCCC3)cc12,-42.3,-1.1,-18.0,41.7*,-3.1
C=CCN=C1NC(c2ccc(C(F)(F)F)cc2)C(C(=O)OC)=C(C)N1C (stereo not given),x,-2.3,x,2.2,x
O=C(C#Cc1ccccc1)c1cccc([N+](=O)[O-])c1,12.7,28.0,36.3*,1.5,17.1
COc1ccc(NC(=O)CN(C)C(=O)c2cn(-c3ccccc3)nc2-c2cccnc2)cc1,-38.5,14.4,-18.5,4.5,17.0
Cn1cc([C@]2(O)C(=O)Nc3ccc(OC(F)(F)F)cc32)c2ccccc21,x,39.5,x,41.2*,x
Cc1ccc(Sc2ncccc2[N+](=O)[O-])cc1,-7.7,-11.5,-10.6,-3.8,1.2
Cc1ccc(C(=O)N2CCN(c3ccc(NC(=O)COc4ccccc4C)cc3)CC2)cc1,4.2,54.9*,-2.8,9.3,3.8
COc1ccc(/C=C(\NC(=O)c2ccco2)C(=O)NCCc2nc3ccccc3[nH]2)cc1,32.3,-40.5,-23.1,0.3,45.6*
COc1cc(OC)cc(C(=O)NCc2cc(C)nc3ccccc23)c1,12.9,11.3,-24.4,8.7,62.9*
CC(O)CNc1cc(N)c([N+](=O)[O-])cc1[N+](=O)[O-] (stereo not given),3.1,7.0,-0.9,-0.1,72.5*
C=CCN1C(=O)C2(NNc3ccccc3O2)c2ccccc21 (stereo not given),30.0,5.9,32.2*,0.6,7.2
CCn1c(SCC(=O)Nc2nc3ccccc3s2)nnc1-c1ccc(OC)cc1,-1.7,-8.8,38.8*,16.8,33.7
CC(=O)Nc1ccc(C(=O)N2CCCC(c3cc(C(=O)NCc4ccc(F)cc4)no3)C2)cc1 (stereo not given),x,-2.2,x,2.9,x
Cc1cc(O)c(C(C)C)cc1NC(=O)Nc1ccc([N+](=O)[O-])cc1,x,6.0,x,1.8,x
O=C(Nc1nnc(CSCc2ccccc2F)s1)c1cccc([N+](=O)[O-])c1,-16.6,9.9,-4.3,2.5,42.8*
